An excerpt weighted towards active compounds, which were near 3.1% of everything screened.
KCNQ1 pot = potentiates or activates the human KCNQ1 potassium channel. P51787. CHO-K1 KCNQ1, thallium flux FluxOR fluorescence; active compounds read high. B-score at 10 µM. 0.35% of 310,000 active;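 active = fluorescence ratio B-score, a plate-corrected score, at least three library SD, with initial intensity B-score within 5 SD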
Target sequence (P51787 whole entry, looked up): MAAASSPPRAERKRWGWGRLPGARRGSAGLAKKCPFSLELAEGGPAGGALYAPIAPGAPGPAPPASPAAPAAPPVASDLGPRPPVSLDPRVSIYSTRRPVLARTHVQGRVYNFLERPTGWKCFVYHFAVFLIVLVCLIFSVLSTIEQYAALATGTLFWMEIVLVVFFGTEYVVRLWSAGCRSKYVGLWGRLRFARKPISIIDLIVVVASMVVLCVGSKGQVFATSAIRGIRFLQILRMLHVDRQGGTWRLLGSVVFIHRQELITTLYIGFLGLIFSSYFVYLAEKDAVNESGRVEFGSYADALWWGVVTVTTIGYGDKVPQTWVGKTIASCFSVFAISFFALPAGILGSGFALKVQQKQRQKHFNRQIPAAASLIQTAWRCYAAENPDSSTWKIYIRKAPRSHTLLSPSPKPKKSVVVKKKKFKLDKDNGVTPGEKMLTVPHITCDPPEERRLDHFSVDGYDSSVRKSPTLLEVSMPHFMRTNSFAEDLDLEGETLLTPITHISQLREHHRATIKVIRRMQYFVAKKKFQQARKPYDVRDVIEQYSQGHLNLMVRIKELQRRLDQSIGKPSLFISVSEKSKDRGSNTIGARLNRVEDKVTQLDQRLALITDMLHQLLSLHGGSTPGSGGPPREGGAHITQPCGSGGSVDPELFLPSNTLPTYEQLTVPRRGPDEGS
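Test system: CHO-K1 cells stably expressing KCNQ1 / Medium: assay buffer / Also added: depolarizing K+/Tl+ stimulus, K2SO4 and Tl2SO4 each 12.5 mM in 5x stock / Incubation: 90 min dye loading and 20 min compound exposure, both at room temperature / Signal: thallium influx via FluxOR fluorescence, kinetic imaging / Evaluation: B score of baseline-normalized fluorescence ratio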
hERG rescue = hERG (human) protection from proarrhythmic block | CHO-hERG, FluxOR thallium flux, dofetilide IC70 present | Q12809 | 0.51% of 310,000 active | activation (rescue from dofetilide block), less the hit threshold, % at 10 µM;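 active = activation above the mean of controls blocked by dofetilide plus 5 SD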;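 also: thallium influx through hERG after potassium depolarization seen as dye fluorescence rise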
KCNQ1 block = blocks the human KCNQ1 potassium channel; P51787; 1.3% of 310,000 active; CHO-K1 KCNQ1, FluxOR thallium flux fluorescence; active compounds read high; B-score at 10 µM;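 active = compounds whose thallium flux B-score, printed positive for inhibition, exceeds three library SD while starting fluorescence stays within three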;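 also: channel opened by potassium depolarization with thallium stimulus after 20 min compound exposure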
KCNK3 block = human KCNK3 channel inhibition, primary screen; CHO-KCNK3 thallium flux, FluxOR fluorescence; active compounds read low; 0.84% of 340,000 active; AID 602410; B-score at 10 µM;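 active = B-score under library mean minus 4 SD, starting fluorescence ratio at most library mean plus 5 SD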;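 also: more negative B-score means stronger inhibition of thallium flux through KCNK3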
KCNK9 block = human KCNK9 channel inhibition; Q9NPC2; HEK293 KCNK9, FluxOR thallium flux fluorescence; active compounds read low; B-score at 10 µM; 1.2% of 310,000 active;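 active = ratio B-score over 3 SD below the library mean, with starting fluorescence within 5 SD of its mean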;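 also: negative B-score means less thallium flux so channel inhibition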
KCNK3 confirm = human KCNK3 channel inhibition, confirmation assay; 99% of 2,400 active; CHO-KCNK3 thallium flux, FluxOR fluorescence; 0% buffer, 100% carvedilol maximal block; shares compounds with KCNK3 block; AID 651638; ratio percent of control, % at 10 µM;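 active = ratio percent of control, averaged over triplicates, above buffer control mean plus 5 SD, cut at about 64% in these data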;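 also: ratio is the fluorescence rise from min to max over baseline after thallium stimulus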
KCNK3 noninduced = activity in cells without induced KCNK3 expression; shares compounds with KCNK3 block; non-induced KCNK3 parental cells, FluxOR thallium flux; active compounds read low; thallium flux ratio (lower = more inhibition) at 10 µM; 40% of 2,400 active; AID 651747;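 active = thallium flux ratio, averaged over three wells, more than 5 SD below the buffer control mean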;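 also: host cells are CHO cells without KCNK3 induction; ratio is peak minus trough fluorescence over baseline then normalized to buffer controls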
* hit, by the source's call; i = inactive; . = no result given.

SMILES	KCNQ1 pot	hERG rescue	KCNQ1 block	KCNK3 block	KCNK9 block	KCNK3 confirm	KCNK3 noninduced
COCCn1c(SCc2ccc(C(=O)OC)o2)nc2cc(Cl)ccc2c1=O	i	-1.2	i	-9.76*	-7.39*	125.7*	i
CCc1ccc(NC(=O)N(CCCN2CCOCC2)C(C)c2cc3cccc(OC)c3o2)cc1 (stereo not drawn)	i	-13.2	i	-8.83*	i	118.0*	i
C(=Cc1c[nH]c2ccccc12)c1nccc2ccccc12	.	.	.	-14.1*	.	167.3*	0.0443*
CCC1Cc2c(nc(N)c3c(N)nc(N4CCCCC4)c(C#N)c23)O1 (stereo not drawn)	i	-2.8	i	-9.56*	i	96.7*	i
COc1cc(/C=C(\C#N)c2nc3ccccc3[nH]2)cc(OC)c1O	i	-15.9	i	-16.1*	i	0.0	i
CCC(=O)Nc1cccc(C2=NOC3(C2)C[C@@H](C(N)=O)N(C(=O)CC)C3)c1 (stereo partly drawn)	i	-12.3	i	i	i	.	.
CCn1c(SCC(=O)c2ccccc2)nnc1-c1cccs1	i	-16.7	i	i	i	.	.
O=[N+]([O-])c1cccc(C2NCC(c3ccccc3Cl)c3c2[nH]c2ccccc32)c1 (stereo not drawn)	i	-14.5	7*	-9.55*	-8.07*	124.7*	0.143*
CCc1nnc(NC(=O)C2CCN(C(=O)c3ccco3)CC2)s1	i	-0.6	i	-8.84*	i	80.7*	i
CCOc1ccc2nc(SC(C)C(N)=O)[nH]c2c1 (stereo not drawn)	i	-6.2	i	i	i	.	.
COc1ccc(N(C)S(=O)(=O)c2cccc(C(=O)N3CCN(S(=O)(=O)c4ccc(C)cc4)CC3)c2)cc1	i	-13.0	i	i	-12.3*	92.3*	i
C/C(=N\OCC(=O)Nc1ccccc1C(C)(C)C)c1ccc2c(c1)OCCO2	i	-4.8	i	i	i	.	.
COc1ccc(-c2cc(C)no2)cc1S(=O)(=O)N1CCOc2ccc(Cl)cc21	i	-4.8	i	i	i	.	.
CCC(C)Oc1cccc(C(=O)Nc2ccccc2N2CCOCC2)c1 (stereo not drawn)	i	-15.8	i	-9.82*	i	125.0*	0.149*
Cc1ccc(CSc2nc3c(c(N(C)C)n2)CCCC3)cc1	i	-4.4	i	-8.89*	i	139.0*	0.115*
Cc1ccc(NC(=O)c2c(C(F)(F)F)nn(C)c2SCc2ccc(Cl)cc2)cc1C	i	-9.4	i	-10.1*	i	110.3*	0.158*
CNS(=O)(=O)c1ccc(NC(=O)c2cnn3c(C(F)F)cc(-c4ccccc4)nc23)cc1	i	-11.6	i	i	i	.	.
COc1ccc(CNc2oc(COc3ccccc3)nc2C#N)cc1	i	-11.6	i	-8.93*	i	117.0*	0.157*
O=C(Nc1ccccc1N1CCOCC1)C1(c2ccc(Cl)cc2)CCC1	i	-12.4	i	-11.2*	i	100.0*	i
CS(=O)(=O)c1ccc(NC(=O)c2cc3c(cc2Cl)N2CCCCCC2=NS3(=O)=O)cc1	.	.	.	i	.	.	.
COc1ccc(N2CCOCC2)c(NC(=O)c2cccc3ccccc23)c1	i	-7.0	i	-9.54*	i	108.3*	i
Fc1ccc(CNc2nc(-c3ccco3)cc(C(F)(F)F)n2)cc1	i	-33.2	i	-9.01*	i	136.0*	0.135*
COc1ccc(-c2c[n+]3c(n2-c2ccccc2)CCCCC3)cc1	i	-18.0	i	i	i	.	.
CCCC(c1nnnn1Cc1cccs1)N1CCN(c2nc3ccccc3s2)CC1 (stereo not drawn)	i	-1.8	i	-8.89*	-8.07*	103.7*	i
COc1ccc(-c2oc3cccnc3c2C#CCO)cc1	i	-6.1	i	i	i	.	.
SMILES	KCNQ1 pot	hERG rescue	KCNQ1 block	KCNK3 block	KCNK9 block	KCNK3 confirm	KCNK3 noninduced
CCN(CC)C(=O)C(Oc1ccc(S(=O)(=O)N2CCCC2)cc1[N+](=O)[O-])c1ccccc1 (stereo not drawn)	i	-3.3	i	-11.3*	-7.14*	98.0*	i
Nc1nccnc1C(=O)OCC(=O)NCCc1ccc(Cl)cc1	.	.	.	i	.	.	.
O=C(Nc1ccccc1N1CCN(c2ccccc2)CC1)c1ccccc1	i	-4.2	i	-9.54*	i	113.3*	0.132*
CN(CC(=O)Nc1cccc(S(=O)(=O)N2CCCC2)c1)CC(=O)Nc1ccc(Cl)c(C(F)(F)F)c1	i	-14.2	i	-11.2*	i	128.0*	0.14*
N/C(Cc1cccc2ccccc12)=N\OC(=O)c1ccccc1F	i	-0.8	i	i	i	.	.
CC(=O)Nc1ccccc1OCCOc1ccc(Br)cc1	i	-2.9	i	-11.6*	i	99.3*	i
COc1ccc(OC)c(-c2cc(C(=O)Nc3ccccc3C(N)=O)c3ccccc3n2)c1	i	-18.2	i	-9.27*	i	111.3*	0.139*
CCCOC(=O)/C(=C\C=C\c1ccco1)NC(=O)c1ccccc1	i	-17.6	i	-10.4*	i	107.3*	0.146*
O=C(CN1C(=O)NC2(CCCCC2)C1=O)N1CCN(S(=O)(=O)c2cccc(F)c2)CC1	i	-6.9	i	i	i	.	.
C=CCNC(=O)c1c(CSc2ccc(Cl)cc2)noc1C(=O)NCCC	i	-4.7	i	i	i	.	.
CCN1CCN(S(=O)(=O)c2ccc(Cl)c(C(=O)N(C)Cc3cccc(Cl)c3Cl)c2)CC1	i	-7.3	i	i	i	.	.
Cn1cccc1C1C=C(c2ccc(C(C)(C)C)cc2)Nc2ncnn21 (stereo not drawn)	i	-17.9	i	-9.14*	i	110.7*	i
O=c1cc(-c2ccccc2)oc2cc(O)ccc12	.	.	.	i	.	.	.
Cc1ccc(OCc2nc(C#N)c(N3CCCCC3)o2)cc1	i	-10.9	i	i	i	.	.
Cn1c(CNc2ccc(Cl)cc2)nc2ccccc21	i	-9.8	i	i	i	.	.
FC(F)(F)c1ccccc1NC(=S)Nc1cccc(Cl)c1	i	-10.5	8*	-9.64*	i	93.3*	i
Cc1ccc(C)c(S(=O)(=O)N2CCN(C(=O)c3ccccn3)CC2)c1	.	.	.	i	.	.	.
COc1ccc(S(=O)(=O)Oc2ccc3cccc(N)c3c2)cc1	i	-9.2	i	-9.07*	i	101.3*	i
CCCCCCNS(=O)(=O)c1ccc(Cl)s1	i	-5.1	i	-9.23*	i	94.3*	i
CC(NCC(O)c1ccc([N+](=O)[O-])cc1)C12CC3CC(CC(C3)C1)C2 (stereo not drawn)	i	-8.1	i	i	i	.	.
